# IDE inh = cellular human IDE inhibition | P14735 | HEK cells, FAbetaB cleavage, fluorescence polarization | inhibition, % at 5.59 µM | actives 0.41% (n = 320,000) | AID 434962;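 active = percent inhibition above the average of all tested compounds plus 3 SD, set per screening campaign, cut at about 16% in these data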;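 also: IDE supplied by intact live HEK cells; FP after avidin binding of uncleaved biotin substrate so inhibition keeps polarization high; 0% = DMSO wells and 100% = 60 µM reference IDE inhibitor Ii1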
# TPT1 inh = C. albicans TPT1 enzyme inhibition | actives 0.81% (n = 300,000) | inhibition, % at 5 µM | recombinant caTPT1, FP RNA substrate dephosphorylation | AID 1962;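 active = inhibition above the mean of all tested compounds plus 3 SD, set per screening campaign, cut at about 24% in these data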;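 also: plate controls were DMSO alone for no effect and ferristatin control at 100 nM for full effect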
# IDE act = activators of human insulin-degrading enzyme in cells; P14735; HEK cells, FAbeta-B cleavage, fluorescence polarization; 0% vehicle, 100% cell-free pure enzyme wells; activation, % at 5.96 µM; actives 0.073% (n = 340,000); AID 493087;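 active = activation above the mean of all tested compounds plus 3 SD, set per screening campaign, cut at about 17% in these data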
# Rpn11 block = inhibitors of human proteasome Rpn11; human 26S proteasome, Ub4-pepOG fluorescence polarization; 20S core pre-blocked with epoxomicin; inhibition, % at 20 µM; actives 0.59% (n = 360,000);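 active = inhibition at 20 µM, scaled to each plate's controls, above about 33%, limit read from the data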
# Target sequence (O00487 whole entry, looked up): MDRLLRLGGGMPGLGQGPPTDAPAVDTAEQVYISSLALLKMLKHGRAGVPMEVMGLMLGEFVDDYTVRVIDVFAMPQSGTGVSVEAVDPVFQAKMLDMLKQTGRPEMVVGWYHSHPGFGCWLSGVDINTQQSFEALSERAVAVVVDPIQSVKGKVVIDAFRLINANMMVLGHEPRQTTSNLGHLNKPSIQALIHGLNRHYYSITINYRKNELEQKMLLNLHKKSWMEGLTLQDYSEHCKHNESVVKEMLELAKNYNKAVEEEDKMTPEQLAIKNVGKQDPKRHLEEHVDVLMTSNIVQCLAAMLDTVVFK
# CSN deneddyl inh = inhibitors of human CSN-mediated cullin deneddylation | AID 651999 | inhibition, % at 12.5 µM | actives 0.38% (n = 360,000) | Purified CSN, SCF-Nedd8-OG deneddylation, fluorescence polarization | Q92905;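 active = pattern-corrected inhibition above about 35%, with an unprinted fluorescence ratio check between 0.5 and 1.5, limit read from the data, passing the limit was not always enough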;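 also: 0% = enzyme with substrate and 100% = substrate without enzyme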
#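 assay system = purified human Csn5 enzyme expressed in HEK293T cells | amount = 0.24 nM enzyme | buffer or medium = Tris/NaCl/DTT buffer, pH 7.5 | reagent = 10 nM SCFSkp2-Nedd8OG | compound = one concentration, 12.5 µM, 0.25% DMSO | times = 90 min reaction at room temperature | signal = FP | read-out basis = % inhibition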
# HNF4A DNA FP = change in binding of human HNF4 alpha to DNA; actives 0.3% (n = 360,000); P41235; activity change, % at 10 µM; AID 1224865; HNF4a-FITC DNA binding, fluorescence polarization, 1 h; in the data active = activity change above about 30%, passing the limit was not always enough
# TPT1 inh confirm = TPT1 (C. albicans) inhibition, confirmation. shares compounds with TPT1 inh. recombinant caTPT1, fluorescence polarization, RNase T1 coupled. inhibition, % at 5 µM. actives 74% (n = 2,400);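 active = inhibition above the primary screen limit, the mean inhibition of all tested compounds plus 3 SD, cut at about 25% in these data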
# RNase T1 counter = counter-screen for TPT1 inhibitors: inhibitors of Aspergillus oryzae RNase T1 | inhibition, % at 5 µM | AID 2153 | RNase T1 cleavage, fluorescence polarization, 1536-well | actives 83% (n = 2,400) | shares compounds with TPT1 inh;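 active = inhibition above the solvent-only control well mean plus 3 SD, limit set per screening run, cut at about 23% in these data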;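 also: plate controls were DMSO wells with enzyme for no effect and wells without RNase T1 for full effect; inhibitors block cleavage so intact labeled substrate keeps polarization high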
# Target sequence (P00651 whole entry, looked up): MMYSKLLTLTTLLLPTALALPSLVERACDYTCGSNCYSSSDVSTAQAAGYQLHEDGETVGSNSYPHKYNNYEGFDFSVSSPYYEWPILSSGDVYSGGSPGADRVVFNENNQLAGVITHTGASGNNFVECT
# * marks the source's active call; other numbers are inactive results; nt = no result given. An excerpt weighted towards active compounds, which were near 1.7% of everything screened.
SMILES,IDE inh,TPT1 inh,IDE act,Rpn11 block,CSN deneddyl inh,HNF4A DNA FP,TPT1 inh confirm,RNase T1 counter
O=C(CC[C@H]1O[C@@H](n2cnc3c(NC(=O)c4ccccc4)ncnc32)[C@H](O)[C@@H]1O)N[C@@H](CO)Cc1c[nH]c2ccccc12,nt,nt,nt,2.1,0.5,0.9,nt,nt
N#CC1=C(N)n2c(s/c(=C\c3cccs3)c2=O)=C(C#N)C1c1cccs1 (stereo not given),3.5,54.0*,-6.2,nt,66.2*,64.6,42.2*,54.1*
Cc1c(Cc2ccccc2)sc(/N=C/c2c(O)ccc3ccccc23)c1C(N)=O,9.2,94.0*,-5.1,nt,86.8,38.3*,47.6*,57.1*
COc1ccc(OC)c(/C=C2\SC(=S)N(Cc3cccnc3)C2=O)c1,4.5,65.4*,-13.1,-66.7,50.7,71.3,68.5*,77.5*
Cc1c(Cc2ccccc2)sc(/N=C/c2ccc3ccccc3c2)c1C(N)=O,7.8,55.6*,1.5,31.2,-1.5,12.7,7.6,13.1
COc1cc(N2CCCC2)c(OC)cc1/C=C(/C#N)c1ccc(F)cc1,3.5,143.1*,-7.2,nt,23.3,82.1,132.5*,134.2*
CN1CCc2c(C#N)c(N3CCCCC3)nc(N3CCOCC3)c2C1,2.5,-5.7,nt,nt,nt,nt,nt,nt
COc1ccc(O)c(/C=C2/SC(=S)N(Cc3ccccc3)C2=O)c1,14.0,93.2*,-5.8,nt,85.8,108.5,103.8*,102.8*
Cc1ccc(C)c(N2CCN(S(=O)(=O)c3c(C)noc3/C=C/N(C)C)CC2)c1,-2.0,28.9*,-3.6,6.4,4.9,1.8,6.6,9.4
C=CCn1c(SCC(=O)NNC(=O)Nc2ccc(C)cc2)nnc1-c1ccccc1,7.7,-0.6,-4.0,2.2,0.7,3.3,nt,nt
Cc1ccc(-n2c(C)cc(/C=N/Nc3ccc([N+](=O)[O-])cn3)c2C)cc1,-2.4,33.8*,-7.5,19.2,6.7,2.6,34.8*,47.2*
COC(=O)c1cc(O)cc(OC)c1C(=O)c1c(O)cc(C)cc1O,6.2,-2.0,6.0,-6.7,4.5,0.8,nt,nt
CC(C)(C)NC(=O)CSc1nc(O)cc(=O)n1-c1ccccc1F,4.8,109.2*,-2.9,nt,56.2*,78.2*,84.2*,94.3*
N#Cc1cc(Sc2ccccn2)c([N+](=O)[O-])cc1C#N,15.0,38.3*,-15.9,57.4*,22.6,22.6,35.8*,45.1*
CC1COC(C)(CC(=O)NN2C(=O)c3ccccc3C2=O)O1 (stereo not given),4.1,-8.8,7.1,2.9,6.3,2.8,nt,nt
Cc1nc(C)c(-c2ccc(SCC(=O)Nc3cccc(Cl)c3C)nn2)s1,-2.0,-4.0,-1.4,5.9,0.2,7.6,nt,nt
O=C(Nc1ccc(SC(F)F)cc1)c1ccc(F)cc1,1.1,-3.0,6.4,0.0,-1.2,-0.9,nt,nt
CC1(C)CC(=O)C(C2=NC3(CCCCCC3)Cc3ccccc32)=C(O)C1,0.4,28.2*,-2.5,5.1,0.8,2.5,-1.3,4.0
C=CCNC(=O)c1cc2c(=O)c3ccccc3oc2nc1C,14.1,48.4*,-4.4,6.8,18.9,-0.6,10.8,15.6
COc1cccc(CN(C)C(=O)CCNC(=O)c2ccc(Br)cc2)c1,1.3,-3.7,-1.1,0.0,-3.0,0.9,nt,nt
Cc1oc2cc3oc(=O)c(CCC(=O)NCCCn4ccnc4)c(C)c3cc2c1C,15.6,-2.5,-15.6,0.0,1.9,5.8,nt,nt
COc1ccc(/C=C/C(O)=C(\C#N)c2nnc(N3CCOCC3)n2-c2ccccc2)cc1OC,0.2,2.4,4.1,6.7,-3.0,-5.3,nt,nt
O=C(Cn1cc(/C=N/NC(=O)c2ccccc2Br)c2ccccc21)Nc1ccc(F)cc1,-3.6,-0.4,-2.9,5.7,-1.7,-0.4,nt,nt
Cc1c2cnn(CC(=O)NCCCN3CCCCC3C)c(=O)c2c(C)n1Cc1ccccc1 (stereo not given),1.7,24.2*,-6.2,29.7,6.7,10.9,36.3*,44.1*
CC(=O)Nc1c(Cl)cc(Cl)c2c1Cc1cc(Cl)ccc1-2,nt,nt,0.2,-3.4,0.1,-0.4,nt,nt
SMILES,IDE inh,TPT1 inh,IDE act,Rpn11 block,CSN deneddyl inh,HNF4A DNA FP,TPT1 inh confirm,RNase T1 counter
Cn1cc(/C=C2\SC(=S)N(NC(=O)c3ccccc3Cl)C2=O)c2ccccc21,11.0,76.5*,-21.4,-34.8,25.3,81.9,176.4*,161.6*
O=C(COC(=O)COc1ccc(Cl)cc1)Nc1cccnc1Cl,nt,nt,nt,0.9,-4.4,-3.8,nt,nt
CCCn1c2c(c(O)c(C(=O)NC)c1=O)CCCC2,1.9,37.8*,-1.6,34.4,11.4,18.7,9.2,16.0
Cc1ccc(C=NNc2ccc([N+](=O)[O-])cn2)cc1,nt,nt,5.0,3.6,-2.0,-2.6,nt,nt
N#CC1CC(c2ccc([N+](=O)[O-])cc2)=NN1c1ccc([N+](=O)[O-])cc1 (stereo not given),1.2,73.0*,-4.9,nt,23.2,87.0,91.0*,97.3*
CCn1c2ccccc2c2c3ncc4cccn4c3ccc21,0.9,33.0*,-5.8,nt,28.2,24.0,15.1,22.1*
c1ccc(CN2CCN(C3=Nc4cccc5cccc3c45)CC2)cc1,nt,nt,1.0,4.1,-3.0,1.6,nt,nt
CCn1c(/C=C/c2c(C)[nH]c3ccccc23)nc2ccccc2c1=O,-1.6,37.7*,5.6,nt,-1.4,21.9,59.4*,70.8*
CCOc1c(OC(C)=O)ccc(/C=C/c2ccc3cccc(OC(C)=O)c3n2)c1[N+](=O)[O-],-6.3,-1.3,6.8,1.8,3.5,-0.9,nt,nt
COc1cccc(CCC(=O)N2CCC(n3nccc3NC(=O)CC(C)C)CC2)c1,5.3,-2.9,1.8,-2.4,-0.6,-3.5,nt,nt
CCOc1ccc(/C=C/C(=O)c2c(O)cc(C)oc2=O)cc1,12.4,45.3*,-5.9,14.7,3.7,0.6,10.6,10.3
COc1nc(-c2ccc(C)cc2)ccc1-c1noc(-c2cccnc2)n1,-3.8,1.1,-1.9,13.2,5.0,10.5,nt,nt
O=C(N/N=C/c1cc(Br)cc(Br)c1O)c1cccc(S(=O)(=O)N2CCOCC2)c1,0.7,47.9*,11.4,nt,96.6,84.7,55.0*,53.5*
S=C(NCCCN1CCOCC1)Nc1cccc(-c2nnc3n2CCCCC3)c1,6.2,-2.3,-6.5,-0.7,4.1,-3.4,nt,nt
O=C(COc1ccc(Cl)cc1Cl)N/N=C/c1ccc(OC2OC(CO)C(O)C(O)C2O)cc1 (stereo not given),13.8,-3.6,-6.6,1.4,3.4,2.6,nt,nt
